# From PubChem
# RanGTP-Impb inh: disruptors of Ran-importin-beta complex formation – biochemical, FRET, CFP-Ran, YFP-importin-beta, homogeneous, primary screen | cell-free CFP-Ran/YFP-importin-beta FRET ratio | inhibition, % (concentration not given with the values) | 300,000 compounds, 1.1% hits | AID 2216;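 active = more than half of the replicate wells show a fall in the fluorescence ratio signal beyond about 16%, limit read from the data, passing the limit was not always enough; inconclusive = exactly half of the replicate wells pass the set limit; inactive = fewer than half of replicates pass the limit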;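 note: 0% = DMSO wells and 100% = Ran loaded with GDP instead of GTP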
# Wee1 degr inh: inhibitors of human Wee1 degradation; 220,000 compounds, 1.2% hits; AID 1321; P30291; HeLa Luc-Wee1K328M stability, luciferase luminescence; 100% = proteasome inhibitor MG132 effect; reporter increase, % at 5 µM;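 active = activation above the mean of all tested compounds plus 3 SD, set per screening run, cut at about 8.8% in these data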;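 note: cells exposed to compound for 20 h before luminescence read; 0% = DMSO alone and 100% = MG132 at 30 µM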
# Target sequence (P30291 whole entry K328M): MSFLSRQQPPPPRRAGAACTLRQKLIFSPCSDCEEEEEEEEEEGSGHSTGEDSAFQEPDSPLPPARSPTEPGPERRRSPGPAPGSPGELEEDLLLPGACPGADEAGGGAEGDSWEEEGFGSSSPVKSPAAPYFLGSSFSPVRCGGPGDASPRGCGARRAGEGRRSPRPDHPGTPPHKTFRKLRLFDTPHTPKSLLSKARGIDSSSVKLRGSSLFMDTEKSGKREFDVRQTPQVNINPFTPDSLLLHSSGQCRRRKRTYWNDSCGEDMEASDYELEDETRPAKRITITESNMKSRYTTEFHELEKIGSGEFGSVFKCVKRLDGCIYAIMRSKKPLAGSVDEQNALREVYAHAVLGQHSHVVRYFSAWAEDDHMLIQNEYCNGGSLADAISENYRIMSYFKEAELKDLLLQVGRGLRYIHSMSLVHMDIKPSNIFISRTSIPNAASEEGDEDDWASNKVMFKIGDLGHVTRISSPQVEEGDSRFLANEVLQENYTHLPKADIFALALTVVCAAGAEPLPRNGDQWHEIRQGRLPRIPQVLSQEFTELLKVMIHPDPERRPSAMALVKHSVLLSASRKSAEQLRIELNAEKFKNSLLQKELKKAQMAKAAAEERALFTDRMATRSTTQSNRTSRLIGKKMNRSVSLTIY
# Efa HMGR inh: inhibitors of class II HMG-CoA reductase from Enterococcus faecalis; purified E. faecalis HMGR, NADPH absorbance 340 nm kinetic; AID 1066; 190,000 compounds, 0.41% hits; inhibition, % at 10 µM;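 active = inhibition above a set limit, the median over all tested compounds plus 3 SD, cut at about 9.5% in these data; inconclusive = no clear call, values can overlap the other calls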;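 note: enzyme runs in reverse so mevalonate oxidation gives rising NADPH absorbance; 0% = complete reaction with DMSO and 100% = background rate lacking mevalonate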
# Runt-SMMHC FRET: Runt domain-CBFb-SMMHC interaction inhibition. Q01196+Q13951. Cerulean-Runt/Venus-CBFb-SMMHC FRET ratio 530/480, 1 h. inhibition, % at 20 µM. 220,000 compounds, 0.74% hits;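 active = mean inhibition across duplicate retests at 20 µM reaching about 50%, limit read from the data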;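 note: 0% = DMSO wells and 100% = wells with excess untagged CBFb-SMMHC; inhibitors lower the FRET ratio by blocking Runt binding to CBFb-SMMHC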
# Runt-CBFb FRET: Runt domain-CBFb interaction inhibition; Q01196+Q13951; Cerulean-Runt/Venus-CBFb FRET ratio 530/480, 1 h; inhibition, % at 20 µM; 220,000 compounds, 0.46% hits; AID 1496;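 active = inhibition over about 50% at 20 µM in the single-dose screen, limit read from the data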;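 note: 0% = DMSO wells and 100% = excess unlabeled CBFb competitor control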
#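 System: Cerulean-labeled Runt domain protein | Quantity: 100 nM of each labeled protein | Schedule: 1 h compound exposure, room temperature | Detection: Fluorescence energy transfer, 422 nm excitation, 530/480 nm emission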
# PHOSPHO1 inh: blocks human PHOSPHO1 phosphatase activity; AID 1565; Q8TCT1; recombinant PHOSPHO1, absorbance phosphatase assay; 290,000 compounds, 1.1% hits; inhibition, % at 13.3 µM; in the data active = inhibition above about 60%
# An asterisk follows results filed as active; ? = inconclusive; · = not tested or not shown. This is a sample that favours compounds with a hit; in the whole collection about 3.4% have one here.
SMILES,RanGTP-Impb inh,Wee1 degr inh,Efa HMGR inh,Runt-SMMHC FRET,Runt-CBFb FRET,PHOSPHO1 inh
Cc1[nH]n(-c2ccccc2)c(=S)c1C=Nc1ccc([N+](=O)[O-])cc1,·,-1,-1,74*,-7,-5
Cc1ccc(NC(=O)c2sccc2C)nc1,2,·,·,·,·,28
Cc1cc2nc(C)n(CCCNC(=O)Nc3ccc(C#N)cc3)c2cc1C,-1,-3,0,0,-2,60*
COc1ccc(/C=N/NC(=O)c2cc(C(C)(C)C)[nH]n2)cc1COc1ccc(F)cc1F,51*,4,3,-1,-2,-4
CN(C)S(=O)(=O)c1cccc(-c2nnc(SCc3cc(Cl)cc4c3OCOC4)n2N)c1,-8,0,1,11,22,99*
CCOC(=O)C1=C(C)N(C)C(=S)NC1c1ccc(Cl)cc1 (stereo unspecified),-3,9.9*,-6,-4,-1,-14
CN1CCc2nc3sc(C(=O)C45CC6CC(CC(C6)C4)C5)c(N)c3cc2C1,·,-1,-8,14,11,81*
O=C(CNC1CCCCCC1)Nc1ccccc1N1CCCCC1,3,8.9*,0,-6,·,49
COc1cccc(OC)c1OCc1cc(C2C3CCCC=C3C(C#N)=C(N)C2(C#N)C#N)c(C)cc1C (stereo unspecified),-12,1,-5,-1,13,12
O=C(NCc1ccc(Cl)s1)C1CCC(=O)N(CCc2cccc(F)c2)C1 (stereo unspecified),0,·,·,·,·,22
CCc1c(C)[nH]n(-c2ccc(Oc3ccccc3)c(S(=O)(=O)O)c2)c1=O,·,0,-2,-3,-6,65*
Cc1ccsc1/C=N/Nc1ccc(F)cc1F,4,·,·,·,·,22
Cc1ccccc1NC(=O)c1cc2c(=O)n3cccc(C)c3nc2s1,84*,·,·,·,·,6
N#Cc1nc(-c2ccc(F)cc2)oc1N1CCC(C(N)=O)CC1,1,·,·,·,·,1
Cn1c(=O)c2c(ncn2CC(=O)N2CCN(S(=O)(=O)c3ccccc3)CC2)n(C)c1=O,-5,·,·,·,·,-15
COC(=O)c1ccc(NC(=O)N(c2ccccc2)c2ccccc2)cc1,5,·,·,·,·,34
Cc1cc(C)n(-c2nnc(C)n2/N=C/c2ccccc2O)n1,0,9.3*,-2,-54,-16,12
CC(=O)N1c2ccc(S(=O)(=O)NCC3CCC(C(=O)NCc4ccco4)CC3)cc2CC1C (stereo unspecified),2,·,·,·,·,17
CCOc1cc(-c2nnn(CC(=O)N3CCCCC3)n2)ccc1OC,-5,·,·,·,·,·
CN(C)C=NC(=O)c1cc(C(=O)c2ccccc2Cl)c[nH]1,1,-1,-1,-8,0,34
Cc1cccn2c(=O)c3cc(C(=O)NC4CCCCCC4)sc3nc12,19*,·,·,·,·,14
O=C(Nc1ccc(Oc2cccnc2)cc1)c1cccc([N+](=O)[O-])c1,0,-1,1,3,-1,-2
S=c1[nH]nc(-c2ccco2)n1C1CCCCC1,-1,-4,0,9,8,-58
O=C(NCc1ccccn1)C1CCN(Cc2cnn(-c3ccccc3)c2-n2cccc2)CC1,1,-2,1,-1,1,-6
NS(=O)(=O)c1ccc(CCNC(=O)C(=O)NCC2OCCN2S(=O)(=O)c2ccc(Cl)cc2)cc1 (stereo unspecified),2,·,·,·,·,0
SMILES,RanGTP-Impb inh,Wee1 degr inh,Efa HMGR inh,Runt-SMMHC FRET,Runt-CBFb FRET,PHOSPHO1 inh
O=C(O)C1C2CCC(O2)C1C(=O)Nc1ccc(Br)cc1F (stereo unspecified),7,·,·,·,·,·
Cc1c(Cc2ccccc2)c(NCCCO)n2c(nc3ccccc32)c1C#N,?,7,·,78*,57*,24
O=C(O)CCCCCn1c(SCC(=O)c2ccc(O)c(O)c2)nc2ccsc2c1=O,9,0,13*,1,2,5
CC(C)Cn1nc(NS(=O)(=O)c2ccccc2)c2cc3ccccc3nc21,0,-1,-2,-14,-10,54
CSC1=NC2(CCCCC2)C2=C(CCCC2)N1,4,-3,0,10,2,101*
Cc1ccc(C)c(N2CCN(S(=O)(=O)c3ccc4c(c3)NC(=O)CS4)CC2)c1,-3,·,·,·,·,48
COc1ccc2oc(C(=O)OCC(=O)N(CCC#N)c3ccccc3)c(C)c2c1,1,·,·,·,·,18
CCOc1ccc(Oc2ccccc2NC(=O)C2=COCCO2)cc1,-1,·,·,·,·,·
CCN1C(=O)/C(=C2\C=Cc3cc(C)ccc3N2CC)OC1=S,6,1,-2,34,17,-16
CCc1cccc(CC)c1NC(=O)CSc1nnc(CCC(=O)O)c(=O)[nH]1,0,9.5*,-4,-4,1,32
Cc1cccc(-n2nnnc2SCC(=O)c2cc(C)n(CC3CCCO3)c2C)c1 (stereo unspecified),?,-1,0,-2,-1,93*
CCOCCCNC(=S)NCCNc1nc2ccc(C)cc2cc1C#N,31*,2,0,111*,81*,-6
C/C(=N\NS(=O)(=O)c1ccc(C)c([N+](=O)[O-])c1)c1cc2ccccc2o1,?,-1,-7,-8,-4,79*
O=C(NCc1ccncc1)c1ccc(Cn2cc(C(F)(F)F)ccc2=O)cc1,1,4,-2,0,-2,60*
CCC1=C(c2cc(OC)c(OC)c(OC)c2)C2(CCCC2)C(=O)O1,-1,·,·,·,·,4
Cn1c(CNC(=O)CNS(=O)(=O)c2ccc(Br)cc2)cc(=O)n(C)c1=O,4,·,·,·,·,-12
Cc1nn(C)c(C)c1/C=N/NC(=O)C(C)(C)Oc1ccc(Cl)cc1,7,-2,3,-1,2,3
Cc1ccc(CNC(=O)CNS(=O)(=O)c2ccc(Br)s2)cc1,-1,·,·,·,·,6
Cc1ncsc1C(=O)N1N=C2/C(=C/c3ccc(N4CCOCC4)cc3)CCCC2C1c1ccc(N2CCOCC2)cc1 (stereo unspecified),0,9.0*,5,-65,-6,18
Cc1noc(C)c1C(=O)Nc1sc2c(c1C(N)=O)CCCCC2,4,0,1,26,25,-7
COC(=O)c1ccccc1NC(=O)C(=O)NCc1ccncc1,1,1,0,6,-3,66*
